Data taken from ChEMBL document CHEMBL1135021, “Biotinylated lithocholic acids for affinity chromatography of mammalian DNA polymerases alpha and beta” (Bioorg Med Chem Lett, 2002).

What was measured:
Nucleic Acid [1] = assay: Compound was evaluated for relative maximum velocity (Vmax) at a concentration of 0 uM on calf DNA polymerase alpha as a function of nucleotide substrate concentration; assay type: nucleic-acid assay; details: Bos taurus
Method in brief: (§1)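 Kinetic runs used calf thymus pol α or rat pol β (0.05 units each) preincubated with compound at 0 °C for 10 min in Tris–HCl pH 7.5/DTT/glycerol/EDTA buffer. Either poly(dA)/oligo(dT)12–18 (2/1) template-primer or dTTP substrate was varied. Km and Vmax came from double reciprocal plots, Ki from Dixon plots.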

Nucleic Acid [2] = assay: Compound was evaluated for relative maximum velocity (Vmax) at a concentration of 0 uM on calf DNA polymerase alpha as a function of DNA template primer dose; assay type: nucleic-acid assay; details: Bos taurus; method in brief: as §1
Nucleic Acid [3] = details: Bos taurus; 25 uM
Nucleic Acid [4] = details: Bos taurus; 25 uM; remark: listed apart in the source
Nucleic Acid [5] = details: Bos taurus; 50 uM
Nucleic Acid [6] = details: Bos taurus; 50 uM; remark: listed apart in the source
Nucleic Acid [7] = details: Bos taurus; 25 uM; remark: listed apart in the source
Nucleic Acid [8] = details: Bos taurus; 25 uM; remark: listed apart in the source
[9] = system: C[C@H](CCC(=O)O)[C@H]1CC[C@H]2[C@@H]3CCC4C[C@@H](OC(=O)CCNC(=O)CCCCCNC(=O)CCCCCNC(=O)CCCCC5SCC6NC(=O)NC65)CC[C@]4(C)[C@H]3CC[C@]12C; assay: Compound was evaluated for relative maximum velocity (Vmax)at a concentration of 10 uM on rat DNA polymerase beta as a function of nucleotide substrate concentration
Method in brief: (§2)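 Rat DNA pol β (0.05 units) was used. Compound was dissolved in DMSO, sonicated 30 s, and preincubated with enzyme for 10 min at 0 °C in 50 mM Tris–HCl (pH 7.5), 1 mM dithiothreitol, 50% glycerol and 0.1 mM EDTA. It was then added to the standard reaction. Template-primer poly(dA)/oligo(dT)12–18 (2/1) or dTTP substrate was varied. Km and Vmax came from double reciprocal plots.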

[10] = system: C[C@H](CCC(=O)O)[C@H]1CC[C@H]2[C@@H]3CCC4C[C@@H](OC(=O)CCNC(=O)CCCCCNC(=O)CCCCCNC(=O)CCCCC5SCC6NC(=O)NC65)CC[C@]4(C)[C@H]3CC[C@]12C; assay: Michaelis constant at a concentration of 0 uM on rat DNA polymerase beta as a function of nucleotide substrate concentration; method in brief: as §2
[11] = system: C[C@H](CCC(=O)O)[C@H]1CC[C@H]2[C@@H]3CCC4C[C@@H](OC(=O)CCNC(=O)CCCCCNC(=O)CCCCCNC(=O)CCCCC5SCC6NC(=O)NC65)CC[C@]4(C)[C@H]3CC[C@]12C; assay: Michaelis constant at a concentration of 0 uM on rat DNA polymerase beta as a function of template primer dose; method in brief: as §1
[12] = system: C[C@H](CCC(=O)O)[C@H]1CC[C@H]2[C@@H]3CCC4C[C@@H](OC(=O)CCNC(=O)CCCCCNC(=O)CCCCCNC(=O)CCCCC5SCC6NC(=O)NC65)CC[C@]4(C)[C@H]3CC[C@]12C; assay: Michaelis constant at a concentration of 10 uM on rat DNA polymerase beta as a function of nucleotide substrate concentration; method in brief: as §1
[13] = system: C[C@H](CCC(=O)O)[C@H]1CC[C@H]2[C@@H]3CCC4C[C@@H](OC(=O)CCNC(=O)CCCCCNC(=O)CCCCCNC(=O)CCCCC5SCC6NC(=O)NC65)CC[C@]4(C)[C@H]3CC[C@]12C; assay: Michaelis constant at a concentration of 10 uM on rat DNA polymerase beta as a function of template primer dose; method in brief: as §1
[14] = system: C[C@H](CCC(=O)O)[C@H]1CC[C@H]2[C@@H]3CCC4C[C@@H](OC(=O)CCNC(=O)CCCCCNC(=O)CCCCCNC(=O)CCCCC5SCC6NC(=O)NC65)CC[C@]4(C)[C@H]3CC[C@]12C; assay: Michaelis constant at a concentration of 20 uM on rat DNA polymerase beta as a function of template primer dose; method in brief: as §1
[15] = system: C[C@H](CCC(=O)O)[C@H]1CC[C@H]2[C@@H]3CCC4C[C@@H](OC(=O)CCNC(=O)CCCCCNC(=O)CCCCCNC(=O)CCCCC5SCC6NC(=O)NC65)CC[C@]4(C)[C@H]3CC[C@]12C; assay: Michaelis constant at a concentration of 20 uMon rat DNA polymerase beta as a function of nucleotide substrate concentration; details: 20 uM; method in brief: as §1
[16] = system: C[C@H](CCC(=O)O)[C@H]1CC[C@H]2[C@@H]3CCC4C[C@@H](OC(=O)CCNC(=O)CCCCCNC(=O)CCCCCNC(=O)CCCCC5SCC6NC(=O)NC65)CC[C@]4(C)[C@H]3CC[C@]12C; assay: Compound was evaluated for relative maximum velocity (Vmax) at a concentration of 10 uM on rat DNA polymerase beta as a function of template primer dose; method in brief: as §2
[17] = system: C[C@H](CCC(=O)O)[C@H]1CC[C@H]2[C@@H]3CCC4C[C@@H](O)CC[C@]4(C)[C@H]3CC[C@]12C; details: 0 uM
[18] = system: C[C@H](CCC(=O)O)[C@H]1CC[C@H]2[C@@H]3CCC4C[C@@H](O)CC[C@]4(C)[C@H]3CC[C@]12C; details: 10 uM
[19] = system: C[C@H](CCC(=O)O)[C@H]1CC[C@H]2[C@@H]3CCC4C[C@@H](O)CC[C@]4(C)[C@H]3CC[C@]12C; details: 10 uM; remark: listed apart in the source
[20] = system: C[C@H](CCC(=O)O)[C@H]1CC[C@H]2[C@@H]3CCC4C[C@@H](O)CC[C@]4(C)[C@H]3CC[C@]12C; details: 5 uM
[21] = system: C[C@H](CCC(=O)O)[C@H]1CC[C@H]2[C@@H]3CCC4C[C@@H](O)CC[C@]4(C)[C@H]3CC[C@]12C; details: 5 uM; remark: listed apart in the source
[22] = system: C[C@H](CCC(=O)O)[C@H]1CC[C@H]2[C@@H]3CCC4C[C@@H](O)CC[C@]4(C)[C@H]3CC[C@]12C; details: 5 uM; remark: listed apart in the source
[23] = system: C[C@H](CCC(=O)O)[C@H]1CC[C@H]2[C@@H]3CCC4C[C@@H](O)CC[C@]4(C)[C@H]3CC[C@]12C; details: 5 uM; remark: listed apart in the source
Nucleic Acid [24] = assay: Compound was evaluated for relative maximum velocity (Vmax) at a concentration of 10 uM on calf DNA polymerase alpha as a function of nucleotide substrate concentration; assay type: nucleic-acid assay; details: Bos taurus; method in brief: as §1
Nucleic Acid [25] = assay: Compound was evaluated for relative maximum velocity (Vmax) at a concentration of 10 uM on calf DNA polymerase alpha as a function of template primer dose; assay type: nucleic-acid assay; details: Bos taurus; method in brief: as §1
Nucleic Acid [26] = assay: Compound was evaluated for relative maximum velocity (Vmax) at a concentration of 5 uM on calf DNA polymerase alpha as a function of nucleotide substrate concentration; assay type: nucleic-acid assay; details: Bos taurus; method in brief: as §1
Nucleic Acid [27] = assay: Compound was evaluated for relative maximum velocity (Vmax) at a concentration of 5 uM on calf DNA polymerase alpha as a function of template primer dose; assay type: nucleic-acid assay; details: Bos taurus; method in brief: as §1
Nucleic Acid [28] = assay: Compound was evaluated for Michaelis constant at a concentration of 0 uM on calf DNA polymerase alpha as a function of DNA template primer dose; assay type: nucleic-acid assay; details: Bos taurus; method in brief: as §1
Nucleic Acid [29] = assay: Michaelis constant at a concentration of 5 uM on calf DNA polymerase alpha as a function of nucleotide substrate concentration; assay type: nucleic-acid assay; details: Bos taurus; method in brief: as §1

C[C@H](CCC(=O)O)[C@H]1CC[C@H]2[C@@H]3CCC4C[C@@H](O)CC[C@]4(C)[C@H]3CC[C@]12C (stereo partly specified)
Vmax (Nucleic Acid [1]): 29.2 pM/h | Vmax (Nucleic Acid [2]): 55.6 pM/h | Vmax (Nucleic Acid [3]): 31.3 pM/h | Vmax (Nucleic Acid [4]): 24.9 pM/h | Vmax (Nucleic Acid [5]): 17.7 pM/h | Vmax (Nucleic Acid [6]): 14.8 pM/h | Km (Nucleic Acid [7]): 13 µM | Km (Nucleic Acid [8]): 1.65 µM

DNA polymerase beta (Rattus norvegicus) (from UniProt P06766)
Vmax [9]: 62.5 pMl hr-1 | Km [10]: 3.05 µM | Km [11]: 6.47 µM | Km [12]: 6.67 µM | Km [13]: 9.98 µM | Km [14]: 21.7 µM | Km [15]: 9.49 µM | Vmax [16]: 111 pMl hr-1 | Km [17]: 3.05 µM | Km [18]: 7.86 µM | Km [19]: 18.3 µM | Km [20]: 6.28 µM | Vmax [21]: 111 pMl hr-1 | Km [22]: 9.41 µM | Vmax [23]: 62.5 pMl hr-1

C[C@H](CCC(=O)O)[C@H]1CC[C@H]2[C@@H]3CCC4C[C@@H](OC(=O)CCNC(=O)CCCCCNC(=O)CCCCCNC(=O)CCCCC5SCC6NC(=O)NC65)CC[C@]4(C)[C@H]3CC[C@]12C (stereo partly specified)
Vmax (Nucleic Acid [1]): 29.2 pM/h | Vmax (Nucleic Acid [24]): 17.8 pM/h | Vmax (Nucleic Acid [25]): 21.3 pM/h | Vmax (Nucleic Acid [26]): 24.3 pM/h | Vmax (Nucleic Acid [27]): 33.5 pM/h | Km (Nucleic Acid [28]): 13 µM | Km (Nucleic Acid [29]): 1.65 µM | Vmax (Nucleic Acid [2]): 55.6 pM/h
